In ChEMBL document CHEMBL2440006, “Mastering tricyclic ring systems for desirable functional cannabinoid activity” (Eur J Med Chem, 2013):
Calls of active or inactive are those of the source.

Experiments:
[1] = target: T1, Cannabinoid receptor 2 (Homo sapiens, UniProt P34972); experiment: Antagonist activity at human recombinant […] receptor expressed in CHO cells at 1 uM after 1 hr by [35S]GTPgammaS binding assay; format: functional, cell-based
[2] = target: Cannabinoid receptor 1 (Homo sapiens) (UniProt P21554); experiment: Induction of human CB1 receptor internalization expressed in HEK293 cells at 10 uM relative to CP55940; format: cell-based
Summary of the method: (§1)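 Cells stably expressing human CB1 or human CB2 receptors, exposed to test compound alone. […] Mean of two determinations.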

[3] = target: T1, Cannabinoid receptor 2; experiment: Induction of human CB2 receptor internalization expressed in HEK293 cells at 10 uM relative to CP55940; format: cell-based; summary of the method: as §1
[4] = target: Cannabinoid receptor 1 (Rattus norvegicus, UniProt P20272); experiment: Displacement of [3H]-CP55940 from CB1 receptor in rat brain homogenate after 1.5 hrs by microbeta liquid scintillation counting analysis; format: tissue-based; details: read-out: Ki
Summary of the method: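 Membranes from rat brain homogenate (CB1) or HEK293 cells expressing human CB2. […] GF/B filtration, then scintillation counting. […] IC50 by three-parameter logistic fit, Ki by Cheng-Prusoff. Three experiments in triplicate.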

[5] = target: T1, Cannabinoid receptor 2; experiment: Displacement of [3H]-CP55940 from human CB2 receptor expressed in HEK293 cells after 1.5 hrs by microbeta liquid scintillation counting analysis; format: cell-based; details: read-out: Ki
Summary of the method: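 Membranes from rat brain homogenate (CB1) or HEK293 cells expressing human CB2. GF/B filtration, then scintillation counting. IC50 by three-parameter logistic fit, Ki by Cheng-Prusoff. Three experiments in triplicate.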

[6] = target: T1, Cannabinoid receptor 2; experiment: Agonist activity at human recombinant CB2 receptor expressed in CHO cells after 1 hr by [35S]GTPgammaS binding assay relative to CP55940; format: functional, cell-based
Summary of the method: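 Membranes from CHO cells expressing hCB1 or hCB2, preincubated at least 15 min on ice with 30 μM GDP solution. GTP-γ-[35S] with WGA-PVT SPA beads. Eight concentrations, 0.001–10 μM, in duplicate. Incubated 1 h at room temperature, centrifuged, then a further 1 h before counting. […] Mean of two determinations.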

[7] = system: Rattus norvegicus; experiment: Antiallodynic activity in ip dosed Sprague-Dawley rat spinal nerve ligation model of neuropathic pain assessed as reduction of tactile allodynia; format: functional, organism-based
Summary of the method: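 Male Sprague Dawley rats, 120–150 g. Left L5/L6 spinal nerves ligated under isoflurane; tested three weeks later. Single i.p. bolus, 5–20 mg/kg, in 30% hydroxypropyl-β-cyclodextrin in PBS, prepared within 1 h before injection. Paw withdrawal threshold by von Frey filaments, 50% threshold by up-down method. Seven rats per group. Repeated-measures ANOVA with Dunnett's test vs time 0.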

[8] = target: T1, Cannabinoid receptor 2; experiment: Agonist activity at human recombinant […] receptor expressed in CHO cells at 1 uM after 1 hr by [35S]GTPgammaS binding assay; format: functional, cell-based
[9] = Selectivity ratio of Ki for rat CB1 receptor to Ki for human CB2 receptor
[10] = target: T1, Cannabinoid receptor 2; experiment: Agonist activity at human recombinant CB2 receptor expressed in CHO cells after 1 hr by [35S]GTPgammaS binding assay; format: functional, cell-based

T1 sequence (P34972 whole entry): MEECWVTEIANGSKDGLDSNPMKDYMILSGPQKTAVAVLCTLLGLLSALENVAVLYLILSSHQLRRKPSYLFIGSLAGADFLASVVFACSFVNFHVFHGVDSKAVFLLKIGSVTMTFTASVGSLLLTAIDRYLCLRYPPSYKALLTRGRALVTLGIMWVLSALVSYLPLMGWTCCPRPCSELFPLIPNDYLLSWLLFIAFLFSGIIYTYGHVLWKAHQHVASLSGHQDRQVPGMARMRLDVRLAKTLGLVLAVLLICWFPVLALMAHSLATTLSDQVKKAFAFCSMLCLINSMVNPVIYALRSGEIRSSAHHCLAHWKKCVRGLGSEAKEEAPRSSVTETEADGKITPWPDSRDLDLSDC
Sequence of Cannabinoid receptor 1 (Homo sapiens) (P21554 whole entry): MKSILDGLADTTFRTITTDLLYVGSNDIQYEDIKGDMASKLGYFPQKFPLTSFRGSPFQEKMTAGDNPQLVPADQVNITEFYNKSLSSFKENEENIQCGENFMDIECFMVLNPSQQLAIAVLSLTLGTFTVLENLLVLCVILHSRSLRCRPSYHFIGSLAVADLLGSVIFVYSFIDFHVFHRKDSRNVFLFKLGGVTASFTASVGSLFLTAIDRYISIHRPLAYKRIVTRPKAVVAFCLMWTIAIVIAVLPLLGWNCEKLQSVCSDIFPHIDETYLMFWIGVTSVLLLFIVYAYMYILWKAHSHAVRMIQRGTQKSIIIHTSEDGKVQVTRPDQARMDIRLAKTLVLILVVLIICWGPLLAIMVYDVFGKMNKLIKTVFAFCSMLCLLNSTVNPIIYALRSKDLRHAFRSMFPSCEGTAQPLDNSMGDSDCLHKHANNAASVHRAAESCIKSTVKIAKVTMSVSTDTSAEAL
Sequence of Cannabinoid receptor 1 (P20272 whole entry): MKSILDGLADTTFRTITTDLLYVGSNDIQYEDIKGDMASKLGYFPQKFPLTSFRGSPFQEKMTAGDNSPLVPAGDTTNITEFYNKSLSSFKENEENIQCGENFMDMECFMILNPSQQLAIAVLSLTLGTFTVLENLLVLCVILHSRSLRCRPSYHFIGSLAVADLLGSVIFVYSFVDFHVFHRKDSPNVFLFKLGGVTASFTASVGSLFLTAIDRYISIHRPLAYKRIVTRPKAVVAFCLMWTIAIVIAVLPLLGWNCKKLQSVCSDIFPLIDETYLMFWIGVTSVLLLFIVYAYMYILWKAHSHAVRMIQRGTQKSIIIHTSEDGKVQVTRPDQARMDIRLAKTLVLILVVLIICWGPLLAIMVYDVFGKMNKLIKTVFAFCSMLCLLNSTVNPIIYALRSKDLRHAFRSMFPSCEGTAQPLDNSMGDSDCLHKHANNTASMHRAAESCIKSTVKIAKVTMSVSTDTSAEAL

For `CS(=O)(=O)NCCCn1c2ccccc2c2cc(C(=O)N3CCCCC3)ccc21`, the Activity [1] was “inactive”, the Activity [2] was 54.1% and the Activity [3] was 116%. For the same molecule, the Ki [4] was 1470 nM, the Ki [5] was 62 nM and the Emax [6] was 59.6%. For the same molecule, the Activity [7] was “Dose-dependent effect”, the Activity [8] was “inactive” and the Ratio Ki [9] was 23.7. The EC50 [10] was 7.3 nM.
